core dimer inh – inhibitors of HCV core protein dimerization, primary screen, biochemical, TR-FRET, high-throughput. inhibition, % at 5 µM. TR-FRET GST/Flag-core106 dimerization, 1536-well. AID 1899, 2009. 300,000 tested, 0.33% active;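 active = inhibition above the mean of all tested compounds plus 3 SD, set per screening campaign, cut at about 45% in these data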
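test system = GST/Flag-tagged HCV core106 proteins | probe or stimulus = Eu donor and XL665 acceptor anti-tag antibodies | times = compound-protein-antibody incubation 4 h at 22.5 °C | signal = TR-FRET, excitation 340 nm, emission 617 and 671 nm | measure = percent inhibition of core106 dimerization signal | controls = wells lacking GST-core106 and wells with excess unlabelled core106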
NadD block – inhibitors of S. aureus NadD, primary screen, biochemical, colorimetric, uHTS | Nicotinate-nucleotide adenylyltransferase NadD (Staphylococcus aureus N315) | purified NadD enzyme, colorimetric absorbance read-out | inhibition, % at 20 µM | 360,000 tested, 0.78% active | AID 602399, 2012; in the data active = inhibition above about 26%
VIM-2 inhibitor – VIM-2 metallo-beta-lactamase inhibitors, primary screen, biochemical, epi-absorbance readout, Pseudomonas aeruginosa enzyme. purified VIM-2, nitrocefin hydrolysis, epi-absorbance fluorescence. inhibition, % at 5.6 µM. AID 1527, 2009. 290,000 tested, 0.89% active;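 active = inhibition above the mean of all tested compounds plus 3 SD, cutoff set per screening run, cut at about 7.5% in these data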;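 also: red hydrolysis product quenches plate fluorescence so inhibitors raise well fluorescence; 0% = enzyme with DMSO and 100% = DMSO without enzyme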
IMP-1 inhibitor – IMP-1 metallo-beta-lactamase inhibitors, primary screen, biochemical, epi-absorbance readout, Pseudomonas aeruginosa enzyme. metallo-beta-lactamase IMP-1 (Pseudomonas aeruginosa). purified IMP-1, nitrocefin hydrolysis, epi-absorbance fluorescence. inhibition, % at 5.6 µM. 290,000 tested, 0.45% active. AID 1556, 2009;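 active = inhibition above the mean plus 3 SD of all compounds in the same screening run, cut at about 4.5% in these data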;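 also: 0% = IMP-1 with DMSO and 100% = DMSO wells lacking enzyme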
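System – purified recombinant IMP-1 beta-lactamase · Input – IMP-1 dispensed at 0.2 nM · Timing – 15 min preincubation plus 25 min reaction at 25 °C · Signal – Epi-absorbance fluorescence, 480 nm excitation, 530 nm emission · Measure – percent IMP-1 inhibition derived from blank-referenced optical density · Controls – Enzyme-plus-DMSO low control, enzyme-free DMSO high control · Replication – singlicate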
* = called active by the depositor; nt = no result given. The list is not random: actives were taken first. Their share in the collection is about 1.9%.

SMILES | core dimer inh | NadD block | VIM-2 inhibitor | IMP-1 inhibitor
O=C(CSc1nnc(CNC(=O)c2cccs2)o1)Nc1ccc(Cl)cc1 | -4 | 0 | -2 | -2
C=C1c2cccc(O)c2C(O)=C2C(=O)[C@]3(O)C(O)=C(C(N)=O)C(=O)[C@@H](N(C)C)[C@@H]3[C@@H](O)[C@H]12 | -8 | 12 | 8.6* | 3
COc1ccc2c(CC(=O)Nc3ccc(OC)c(NS(=O)(=O)c4ccc(F)cc4)c3)coc2c1 | 68* | 21 | -2 | -3
O=C(Nc1nc(-c2ccco2)c(-c2ccco2)s1)c1cnccn1 | 69* | nt | nt | nt
O=C1C(=Cc2cn(-c3ccccc3)nc2-c2ccc(OCc3ccccc3F)cc2)SC(=S)N1CCS(=O)(=O)O | nt | 30* | nt | nt
Cc1ccc(/C=C2/SC(=S)N(C3CCCCC3)C2=O)o1 | 68* | 25 | -4 | 0
CCCCN(C)CCNC(=O)c1cc2c(-c3ccccc3F)nn(C)c2s1 | 3 | -11 | 11* | -2
NC(=O)c1nn(-c2ccccc2)nc1NC(=O)Cn1nnc(-c2ccccc2)n1 | 14 | 4 | 1 | -1
CCCCCn1nnc2c(=O)oc3ccccc3c21 | 9 | 1 | 0 | -3
CCSc1nc2ccc(N3C(=O)C4C5C=CC(C5)C4C3=O)cc2s1 (stereo not drawn) | -3 | 11 | -1 | -2
NNC(=O)CN1CCCc2ccccc21 | -1 | 7 | -8 | -4
FC(F)(F)C1=Nc2cccc3cccc(c23)N1 | nt | 72* | nt | nt
Cc1ccc(N(CC(=O)N/N=C/c2cc(C)n(-c3ccccc3)c2C)S(C)(=O)=O)c(C)c1 | 31 | 16 | -3 | -1
O=C(CSc1ccsc1[N+](=O)[O-])N1CCN(c2ccc(Cl)cc2)CC1 | 67* | 6 | -3 | -2
Cc1cc(C)n(-c2cccc(Cl)c2C#N)n1 | -4 | 0 | 8.7* | -4
Cc1cc(C)cc(N(CCC#N)C(=O)CSc2n[nH]c(N)n2)c1 | 3 | -9 | nt | nt
CN(C(=O)CSc1ncnc2sccc12)c1c(N)n(Cc2ccccc2)c(=O)[nH]c1=O | -3 | -7 | -3 | -3
COc1ccc(C2CC(c3ccc(OC)cc3)n3nc(N)nc3N2)cc1 (stereo not drawn) | -4 | 3 | -1 | -4
Cc1ccccc1-n1ncc2c1CC(C)(C)CC2NC(=O)CCN1CCCCC1=O (stereo not drawn) | -3 | -5 | 0 | -2
O=C1c2cccc3c(N4CCCCC4)ccc(c23)C(=O)N1c1ccccn1 | 8 | -2 | 3 | 5.8*
COc1ccc(-c2csc3nc(-c4ccc(C)cc4)oc(=O)c23)cc1OC | 50* | 1 | -3 | -1
Cc1ccc(NC(=O)C2CCN(c3ncnc4c3nc3n4CCCCC3)CC2)nc1 | -5 | 1 | -1 | -2
O=[N+]([O-])c1ccccc1/C=N\N1CCN(Cc2ccccc2Cl)CC1 | 10 | 3 | -1 | -1
O=C(COc1ccc2c3c(c(=O)oc2c1)CCC3)N1CCCCC1 | -8 | -2 | 12* | -2
CCn1c(NN)nc2sc3c(c2c1=O)CCC3 | 55* | 4 | -4 | -4
SMILES | core dimer inh | NadD block | VIM-2 inhibitor | IMP-1 inhibitor
CCCCC/C=C/C1=CC(=O)C[C@H](c2ccc(OC)c(OC)c2)C1 | nt | -3 | nt | nt
CC(C)S(=O)(=O)C1=NSC2=NC(=O)/C(=C\c3ccc(-c4cccc(C(=O)O)c4)o3)C(=N)N21 | nt | 2 | -4 | -4
C/C=C/C=C\C(=O)Nc1cccc(C2=NOC3(C2)C[C@@H](C(N)=O)N(C(=O)/C(C)=C/C)C3)c1 (stereo partly drawn) | 52* | -1 | nt | nt
C#CCOCCOCCOCCNc1nc(N2CCN(C(=O)CCCCCCCCCCNC(=O)[C@H](CO)n3cc(CCCSC)nn3)CC2)nc(N2CCN(C(=O)CCCCCCCCCCNC(=O)[C@H](CCCN=C(N)N)n3cc(C[C@@H](C)CC)nn3)CC2)n1 | 12 | 62* | nt | nt
CCNc1nc(NCC)nc(OCCOC(C)=O)n1 | -3 | 0 | 2 | 4.9*
Cc1ccccc1Nc1nnc(SCC(=O)NCc2ccco2)s1 | 36 | 3 | -1 | -3

Compound activity (PubChem BioAssay)
